Laboratory results from ChEMBL document CHEMBL1152483, “To determine the cytotoxicity of chlorambucil and one of its nitro-derivatives, conjugated to prasterone and pregnenolone, towards eight human cancer cell-lines” (Eur J Med Chem, 2009).
Active and inactive are the calls of the source. The rule behind the calls is not given here.

Key:
[1] = Chemical stability in phosphate buffer saline at pH 7.4 assessed as compound degradation by HPLC analysis; format: physicochemical; conditions: read-out: Activity
Method in brief: (§1)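 Esters are stored in phosphate buffered saline at 37 °C. Stability is followed over forty-five days by RP-HPLC (C18, acetic acid/acetonitrile pH 5.2, 1.2 ml/min, UV 254 nm), supported by infrared spectroscopy.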

[2] = Chemical stability assessed as rate of hydrolysis after 2 hrs by HPLC analysis in presence of pig liver esterase; format: physicochemical; conditions: read-out: Activity
Method in brief: (§2)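 Porcine liver esterase is preincubated about 15 min at 37 °C in phosphate buffer pH 7.4, then ester is added. Aliquots are taken at set times, quenched with an equal volume of acetonitrile, vortexed and spun 10 min at 11,600 g. Samples are run on RP-HPLC (C18, 2% acetic acid/acetonitrile pH 5.2, 1.2 ml/min, 254 nm). The zero reaction is ester in buffer alone for 15 min.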

[3] = Chemical stability assessed as rate of hydrolysis after 24 hrs by HPLC analysis in presence of pig liver esterase; format: physicochemical; conditions: read-out: Activity; method in brief: as §2
[4] = Metabolic stability in human plasma assessed as rate of hydrolysis after 24 hrs; format: ADME, cell-free; conditions: read-out: Activity
Method in brief: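 Ester stock is made in absolute ethanol and added to freshly prepared human plasma with PBS, then incubated at 37 °C. Samples are mixed with an equal volume of mobile phase, spun 20 min at 11,600 g, and the supernatant is diluted in mobile phase for RP-HPLC.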

WiDr [5] = assay: Cytotoxicity against human WiDr cells after 5 days by MTT assay; format: functional, cell-based; conditions: 120 h
Method in brief: (§3)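 Cells are grown in RPMI with 2 mM L-glutamine and 10% FBS and seeded at 400–1000 per well. They get doubling dilutions of drug, each dose in triplicate, for five days at 37 °C, 5% CO2, humidified. MTT at 3 mg/ml is added for 3 h, and formazan is dissolved in DMSO and read at 540 nm minus 620 nm. % growth inhibition is taken against control wells and IC50 calculated.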

Daoy [6] = assay: Cytotoxicity against human DaOY cells after 5 days by MTT assay; format: functional, cell-based; conditions: 120 h; method in brief: as §3
MDA-MB-468 [7] = assay: Cytotoxicity against human MDA-MB-468 cells […] after 5 days by MTT assay; format: functional, cell-based; conditions: MDA-MB-468, 120 h; method in brief: as §3
MDA-MB-468 [8] = assay: Cytotoxicity against human MDA-MB-468 cells transfected with NAD(P)H: quinone oxidoreductase NQO1 after 5 days by MTT assay; format: functional, cell-based; conditions: MDA-MB-468, 120 h; method in brief: as §3
MCF7 [9] = assay: Cytotoxicity against human MCF7 cells expressing estrogen and progesterone receptor after 5 days by MTT assay; format: functional, cell-based; conditions: MCF7, 120 h; method in brief: as §3
NCI-H460 [10] = assay: Cytotoxicity against human H460 cells after 5 days by MTT assay; format: functional, cell-based; conditions: NCI-H460, 120 h; method in brief: as §3
[11] = Cytotoxicity against human OVCA3 cells after 5 days by MTT assay; format: functional, cell-based; conditions: OVCA3, 120 h; method in brief: as §3
A-375 [12] = assay: Cytotoxicity against human A375 cells after 5 days by MTT assay; format: functional, cell-based; conditions: A-375, 120 h; method in brief: as §3
MDA-MB-468 [13] = assay: Ratio of IC50 for […] human MDA-MB-468 cells transfected with NAD(P)H: quinone oxidoreductase NQO1 to IC50 for human MDA-MB-468 cells […]; format: functional
[14] = Partition coefficient, log P after 1 hr by UV spectroscopy; format: physicochemical; conditions: octanol/water
Method in brief: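 Compound is shaken in n-octanol/water for 1 h at 20 °C, then spun 10 min at 3600 g and the phases separated. Original and shaken solutions are diluted to 0.8 mg% and compared by UV spectroscopy at 200–400 nm. Log P is calculated by the Leo method.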

[15] = Alkylating activity in 0.2 M acetate buffer of pH 5.6 at 0.1 to 1 mM after 4 hrs by spectrophotometry relative to chlorambucil; format: physicochemical; conditions: pH 5.6, 4 h, 1000 µM
Method in brief: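 Each compound at 0.1–1.0 mM in 50% (v/v) acetone/ethanol is added to 0.2 M acetate buffer pH 5.6 with 5% (w/v) p-nitrobenzyl pyridine in acetone and incubated 4 h at 37 °C. Colour is then developed with 25% (v/v) 3-amino-1-propanol in tert-butanol and absorbance read at 560 nm.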

MDA-MB-468 [16] = assay: Cytotoxicity against human MDA-MB-468 cells […] at < 100 uM after 5 days by MTT assay; format: functional, cell-based; method in brief: as §3
Daoy [17] = assay: Cytotoxicity against human DaOY cells at < 100 uM after 5 days by MTT assay; format: functional, cell-based; method in brief: as §3
WiDr [18] = assay: Cytotoxicity against human WiDr cells at < 100 uM after 5 days by MTT assay; format: functional, cell-based; method in brief: as §3
MDA-MB-468 [19] = assay: Cytotoxicity against human MDA-MB-468 cells transfected with NAD(P)H: quinone oxidoreductase NQO1 at < 100 uM after 5 days by MTT assay; format: functional, cell-based; method in brief: as §3
MCF7 [20] = assay: Cytotoxicity against human MCF7 cells expressing estrogen and progesterone receptor at < 100 uM after 5 days by MTT assay; format: functional, cell-based; method in brief: as §3
NCI-H460 [21] = assay: Cytotoxicity against human H460 cells at < 100 uM after 5 days by MTT assay; format: functional, cell-based; method in brief: as §3
OVCA3 = assay: Cytotoxicity against human OVCA3 cells at < 100 uM after 5 days by MTT assay; format: functional, cell-based; method in brief: as §3
A-375 [22] = assay: Cytotoxicity against human A375 cells at < 100 uM after 5 days by MTT assay; format: functional, cell-based; method in brief: as §3
[23] = Chemical stability in phosphate buffer saline assessed as half life by HPLC analysis; format: physicochemical; method in brief: as §1
[24] = Metabolic stability in rat liver assessed as half life; format: ADME, tissue-based
[25] = Metabolic stability in rat blood assessed as half life; format: ADME, tissue-based

C[C@]12CC[C@H](OC(=O)CCCc3ccc(N(CCCl)CCCl)c([N+](=O)[O-])c3)CC1=CC[C@@H]1[C@@H]2CC[C@]2(C)C(=O)CC[C@@H]12
degraded [1]: 46% | metabolised at 2 h [2]: 24% | metabolised at 24 h [3]: 83% | metabolised at 24 h [4]: 51% | IC50 (WiDr [5]): > 100 µM | IC50 (Daoy [6]): > 100 µM | IC50 (MDA-MB-468 [7]): 7.25 µM | IC50 (MDA-MB-468 [8]): 10.6 µM | IC50 (MCF7 [9]): > 100 µM | IC50 (NCI-H460 [10]): > 100 µM | IC50 [11]: > 100 µM | IC50 (A-375 [12]): > 100 µM | Ratio IC50 (MDA-MB-468 [13]): 1.5 | logP at 1 h [14]: > 8 | Activity [15]: 8%

C[C@]12CC[C@H](O)CC1=CC[C@@H]1[C@@H]2CC[C@]2(C)C(=O)CC[C@@H]12
Activity (MDA-MB-468 [16]): inactive | Activity (Daoy [17]): inactive | Activity (WiDr [18]): inactive | Activity (MDA-MB-468 [19]): inactive | Activity (MCF7 [20]): inactive | Activity (NCI-H460 [21]): inactive | Activity (OVCA3): inactive | Activity (A-375 [22]): inactive

O=C(O)CCCc1ccc(N(CCCl)CCCl)c([N+](=O)[O-])c1
IC50 (WiDr [5]): 13 µM | IC50 (Daoy [6]): 5.3 µM | IC50 (MDA-MB-468 [7]): 1.16 µM | IC50 (MDA-MB-468 [8]): 3.75 µM | IC50 (MCF7 [9]): 23 µM | IC50 (NCI-H460 [10]): 9.53 µM | IC50 [11]: 15.6 µM | IC50 (A-375 [12]): 9.46 µM | logP at 1 h [14]: 3.7 | Activity [15]: 38%

O=C(O)CCCc1ccc(N(CCCl)CCCl)cc1 [CHLORAMBUCIL]
half-life [23]: 60 min | IC50 (WiDr [5]): 7.13 µM | IC50 (Daoy [6]): 1.36 µM | IC50 (MDA-MB-468 [7]): 0.65 µM | IC50 (MDA-MB-468 [8]): 0.79 µM | IC50 (MCF7 [9]): 4.5 µM | IC50 (NCI-H460 [10]): 2.19 µM | IC50 [11]: 8.92 µM | IC50 (A-375 [12]): 2.58 µM | logP at 1 h [14]: 3.8 | Activity [15]: > 100%

CC(=O)[C@H]1CC[C@H]2[C@@H]3CC=C4C[C@@H](O)CC[C@]4(C)[C@H]3CC[C@]12C
Activity (MDA-MB-468 [16]): inactive | Activity (Daoy [17]): inactive | Activity (WiDr [18]): inactive | Activity (MDA-MB-468 [19]): inactive | Activity (MCF7 [20]): inactive | Activity (NCI-H460 [21]): inactive | Activity (OVCA3): inactive | Activity (A-375 [22]): inactive

C[C@]12CC[C@H](OC(=O)CCCc3ccc(N(CCCl)CCCl)cc3)CC1=CC[C@@H]1[C@@H]2CC[C@]2(C)C(=O)CC[C@@H]12
metabolised at 2 h [2]: 24% | metabolised at 24 h [3]: 83% | metabolised at 24 h [4]: 51% | IC50 (WiDr [5]): > 100 µM | IC50 (Daoy [6]): 19.6 µM | IC50 (MDA-MB-468 [7]): 5.48 µM | IC50 (MDA-MB-468 [8]): 11.8 µM | IC50 (MCF7 [9]): 72.5 µM | IC50 (NCI-H460 [10]): 11.8 µM | IC50 [11]: 82.5 µM | IC50 (A-375 [12]): 61.4 µM | Ratio IC50 (MDA-MB-468 [13]): 1.5 | logP at 1 h [14]: > 8 | Activity [15]: 70%

CC(=O)[C@H]1CC[C@H]2[C@@H]3CC=C4C[C@@H](OC(=O)CCCc5ccc(N(CCCl)CCCl)cc5)CC[C@]4(C)[C@H]3CC[C@]12C
metabolised at 2 h [2]: 24% | metabolised at 24 h [3]: 83% | metabolised at 24 h [4]: 37% | IC50 (WiDr [5]): 86.3 µM | IC50 (Daoy [6]): 41.9 µM | IC50 (MDA-MB-468 [7]): 10.3 µM | IC50 (MDA-MB-468 [8]): 20.5 µM | IC50 (MCF7 [9]): 90 µM | IC50 (NCI-H460 [10]): 36.2 µM | IC50 [11]: 88.8 µM | IC50 (A-375 [12]): 74.2 µM | Ratio IC50 (MDA-MB-468 [13]): 2 | logP at 1 h [14]: > 8 | Activity [15]: 18%

CC(=O)[C@H]1CC[C@H]2[C@@H]3CC=C4C[C@@H](OC(=O)CCCc5ccc(N(CCCl)CCCl)c([N+](=O)[O-])c5)CC[C@]4(C)[C@H]3CC[C@]12C
degraded [1]: 48% | metabolised at 2 h [2]: 24% | metabolised at 24 h [3]: 83% | metabolised at 24 h [4]: 37% | IC50 (WiDr [5]): > 100 µM | IC50 (Daoy [6]): > 100 µM | IC50 (MDA-MB-468 [7]): 19.3 µM | IC50 (MDA-MB-468 [8]): 32.6 µM | IC50 (MCF7 [9]): 68.3 µM | IC50 (NCI-H460 [10]): > 100 µM | IC50 [11]: > 100 µM | IC50 (A-375 [12]): > 100 µM | Ratio IC50 (MDA-MB-468 [13]): 2 | logP at 1 h [14]: > 8 | Activity [15]: 4%

CC(C)(C)OC(=O)CCCc1ccc(N(CCCl)CCCl)cc1 [CHLORAMBUCIL TERTIARY BUTYL ESTER]
half-life [24]: 120 min | half-life [25]: 420 min
